Laboratory results as given in ChEMBL document CHEMBL1144401, “Combination of molecular modeling, site-directed mutagenesis, and SAR studies to delineate the binding site of pyridopyrimidine antagonists on the human CCK1 receptor” (J Med Chem, 2005).

Experiments:
[1] = target: T1, Gastrin/cholecystokinin type B receptor (Rattus norvegicus, UniProt P30553); experiment: Inhibition of 71 pM [125I]BH-(Thr,Nle)CCK-9 binding to rat cholecystokinin 2 receptor
T1 sequence (P30553 whole entry): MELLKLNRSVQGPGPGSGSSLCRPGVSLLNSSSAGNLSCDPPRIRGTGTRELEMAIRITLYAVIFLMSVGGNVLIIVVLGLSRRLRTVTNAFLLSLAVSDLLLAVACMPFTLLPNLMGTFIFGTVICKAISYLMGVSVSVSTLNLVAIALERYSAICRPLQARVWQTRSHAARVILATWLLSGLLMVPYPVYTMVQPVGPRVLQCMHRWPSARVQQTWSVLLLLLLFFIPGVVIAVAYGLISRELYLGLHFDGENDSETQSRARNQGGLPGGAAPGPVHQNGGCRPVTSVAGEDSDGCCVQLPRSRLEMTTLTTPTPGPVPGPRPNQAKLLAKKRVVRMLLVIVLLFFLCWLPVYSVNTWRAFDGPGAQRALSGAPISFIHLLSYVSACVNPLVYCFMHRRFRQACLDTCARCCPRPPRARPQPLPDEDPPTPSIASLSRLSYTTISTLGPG

[2] = target: T2, Cholecystokinin receptor type A (Homo sapiens, UniProt P32238); experiment: Inhibition of CCK-Induced inositol phosphate production in Cos-7 cells expressing human CCK1R; assay type: functional, cell-based
T2 sequence (P32238 whole entry): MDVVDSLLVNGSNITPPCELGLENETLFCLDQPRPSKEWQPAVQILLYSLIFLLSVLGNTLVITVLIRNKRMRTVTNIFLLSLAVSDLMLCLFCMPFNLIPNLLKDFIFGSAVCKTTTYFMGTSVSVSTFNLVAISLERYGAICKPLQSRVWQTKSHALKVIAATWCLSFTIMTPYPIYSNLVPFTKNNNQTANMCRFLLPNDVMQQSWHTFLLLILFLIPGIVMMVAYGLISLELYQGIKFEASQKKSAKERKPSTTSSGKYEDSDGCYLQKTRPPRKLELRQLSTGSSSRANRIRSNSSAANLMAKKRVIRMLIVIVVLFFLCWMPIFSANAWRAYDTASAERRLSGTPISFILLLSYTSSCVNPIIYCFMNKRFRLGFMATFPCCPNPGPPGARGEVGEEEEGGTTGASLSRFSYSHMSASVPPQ

[3] = target: T2, Cholecystokinin receptor type A; experiment: Inhibition of CCK binding to Cos-7 cells expressing human cholecystokinin 1 receptor; assay type: cell-based
Summary of the method: (§1)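 COS-7 cells were grown in DMEM with 5% FCS and transiently transfected by DEAE-dextran with 2 µg/plate of human CCK1R or CCK2R cDNA (from pancreas or gallbladder). About 24 h after replating, cells were incubated 60 min at 37 °C in DMEM with 0.1% BSA and 71 pM [125I]BH-(Thr,Nle)CCK-9 plus competitor. Nonspecific binding used 1 µM. IC50 given as mean ± SEM, 3–6 experiments.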

[4] = target: T3, Gastrin/cholecystokinin type B receptor (Homo sapiens, UniProt P32239); experiment: Inhibition of CCK binding to Cos-7 cells expressing human cholecystokinin 2 receptor; assay type: cell-based; summary of the method: as §1
T3 sequence (P32239 whole entry): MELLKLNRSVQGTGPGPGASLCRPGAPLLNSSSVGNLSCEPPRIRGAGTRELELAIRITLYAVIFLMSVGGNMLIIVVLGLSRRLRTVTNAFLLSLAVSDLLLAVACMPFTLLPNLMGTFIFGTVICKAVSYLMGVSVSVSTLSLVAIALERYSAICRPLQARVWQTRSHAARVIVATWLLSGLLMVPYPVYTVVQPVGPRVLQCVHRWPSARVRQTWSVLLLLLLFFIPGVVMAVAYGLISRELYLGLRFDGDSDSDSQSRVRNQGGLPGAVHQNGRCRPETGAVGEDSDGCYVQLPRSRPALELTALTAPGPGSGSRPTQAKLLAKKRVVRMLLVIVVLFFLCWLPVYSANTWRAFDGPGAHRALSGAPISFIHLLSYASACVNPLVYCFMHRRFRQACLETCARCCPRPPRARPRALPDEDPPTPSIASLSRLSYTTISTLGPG

[5] = target: Cholecystokinin receptor type A (Homo sapiens, UniProt P32238, I329A); experiment: Inhibition of CCK-induced inositol phosphate in Cos-7 cells expressing mutant CCK1R (I329A); assay type: functional, cell-based
Cholecystokinin receptor type A (Homo sapiens, UniProt P32238, I329A), sequence (P32238 whole entry I329A): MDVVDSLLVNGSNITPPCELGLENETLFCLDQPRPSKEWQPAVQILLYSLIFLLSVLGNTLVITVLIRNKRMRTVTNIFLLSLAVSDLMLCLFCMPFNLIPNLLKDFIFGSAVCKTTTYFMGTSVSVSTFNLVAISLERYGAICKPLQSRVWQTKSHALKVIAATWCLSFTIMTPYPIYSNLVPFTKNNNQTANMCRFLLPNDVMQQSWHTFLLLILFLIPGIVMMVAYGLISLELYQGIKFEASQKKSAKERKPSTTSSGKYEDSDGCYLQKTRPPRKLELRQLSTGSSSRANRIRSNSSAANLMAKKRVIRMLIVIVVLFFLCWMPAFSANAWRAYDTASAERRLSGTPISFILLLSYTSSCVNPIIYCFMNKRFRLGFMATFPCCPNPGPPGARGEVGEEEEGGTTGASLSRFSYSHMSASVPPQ
Summary of the method: (§2)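 Mutant human CCK1R cDNAs were made by site-directed mutagenesis in pRFENeo and sequence-verified. COS-7 cells were transfected by DEAE-dextran. Cells were [3H]inositol-labelled overnight, then LiCl-preincubated and incubated 60 min at 37 °C in pH 7.45 PI buffer with CCK and varying antagonist. Dowex-separated inositol phosphates were counted. IC50 given as mean ± SEM; Fmut = IC50(mutant)/IC50(wild type).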

[6] = target: Cholecystokinin receptor type A (Homo sapiens, UniProt P32238, I329F); experiment: Inhibition of CCK-Induced inositol phosphate in Cos-7 cells expressing mutant CCK1R (I329F); assay type: functional, cell-based; summary of the method: as §2
Cholecystokinin receptor type A (Homo sapiens, UniProt P32238, I329F), sequence (P32238 whole entry I329F): as the sequence (P32238 whole entry I329A) above, with A329F counted along it

[7] = target: Cholecystokinin receptor type A (Homo sapiens, UniProt P32238, I352A); experiment: Inhibition of CCK-Induced inositol phosphate in Cos-7 cells expressing mutant CCK1R (I352A); assay type: functional, cell-based; summary of the method: as §2
Cholecystokinin receptor type A (Homo sapiens, UniProt P32238, I352A), sequence (P32238 whole entry I352A): as the sequence (P32238 whole entry I329A) above, with A329I, I352A counted along it

[8] = target: Cholecystokinin receptor type A (Homo sapiens, UniProt P32238, M195L); experiment: Inhibition of CCK-Induced inositol phosphate in Cos-7 cells expressing mutant CCK1R (M195L); assay type: functional, cell-based; summary of the method: as §2
Cholecystokinin receptor type A (Homo sapiens, UniProt P32238, M195L), sequence (P32238 whole entry M195L): as the sequence (P32238 whole entry I329A) above, with M195L, A329I counted along it

[9] = target: Cholecystokinin receptor type A (Homo sapiens, UniProt P32238, R197M); experiment: Inhibition of CCK-Induced inositol phosphate in Cos-7 cells expressing mutant CCK1R (R197M); assay type: functional, cell-based; summary of the method: as §2
Cholecystokinin receptor type A (Homo sapiens, UniProt P32238, R197M), sequence (P32238 whole entry R197M): as the sequence (P32238 whole entry I329A) above, with R197M, A329I counted along it

[10] = target: Cholecystokinin receptor type A (Homo sapiens, UniProt P32238, R336M); experiment: Inhibition of CCK-Induced inositol phosphate in Cos-7 cells expressing mutant CCK1R (R336M); assay type: functional, cell-based; summary of the method: as §2
Cholecystokinin receptor type A (Homo sapiens, UniProt P32238, R336M), sequence (P32238 whole entry R336M): as the sequence (P32238 whole entry I329A) above, with A329I, R336M counted along it

[11] = target: Cholecystokinin receptor type A (Homo sapiens, UniProt P32238, S342A); experiment: Inhibition of CCK-Induced inositol phosphate in Cos-7 cells expressing mutant CCK1R (S342A); assay type: functional, cell-based; summary of the method: as §2
Cholecystokinin receptor type A (Homo sapiens, UniProt P32238, S342A), sequence (P32238 whole entry S342A): as the sequence (P32238 whole entry I329A) above, with A329I, S342A counted along it

[12] = target: Cholecystokinin receptor type A (Homo sapiens, UniProt P32238, S348A); experiment: Inhibition of CCK-Induced inositol phosphate in Cos-7 cells expressing mutant CCK1R (S348A); assay type: functional, cell-based; summary of the method: as §2
Cholecystokinin receptor type A (Homo sapiens, UniProt P32238, S348A), sequence (P32238 whole entry S348A): as the sequence (P32238 whole entry I329A) above, with A329I, S348A counted along it

[13] = target: Cholecystokinin receptor type A (Homo sapiens, UniProt P32238, T117A); experiment: Inhibition of CCK-Induced inositol phosphate in Cos-7 cells expressing mutant CCK1R (T117A); assay type: functional, cell-based; summary of the method: as §2
Cholecystokinin receptor type A (Homo sapiens, UniProt P32238, T117A), sequence (P32238 whole entry T117A): as the sequence (P32238 whole entry I329A) above, with T117A, A329I counted along it

[14] = target: T4, Cholecystokinin receptor type A (Rattus norvegicus, UniProt P30551); experiment: Inhibition of 71 pM [125I]BH-(Thr,Nle)CCK-9 binding to rat cholecystokinin 1 receptor
T4 sequence (P30551 whole entry): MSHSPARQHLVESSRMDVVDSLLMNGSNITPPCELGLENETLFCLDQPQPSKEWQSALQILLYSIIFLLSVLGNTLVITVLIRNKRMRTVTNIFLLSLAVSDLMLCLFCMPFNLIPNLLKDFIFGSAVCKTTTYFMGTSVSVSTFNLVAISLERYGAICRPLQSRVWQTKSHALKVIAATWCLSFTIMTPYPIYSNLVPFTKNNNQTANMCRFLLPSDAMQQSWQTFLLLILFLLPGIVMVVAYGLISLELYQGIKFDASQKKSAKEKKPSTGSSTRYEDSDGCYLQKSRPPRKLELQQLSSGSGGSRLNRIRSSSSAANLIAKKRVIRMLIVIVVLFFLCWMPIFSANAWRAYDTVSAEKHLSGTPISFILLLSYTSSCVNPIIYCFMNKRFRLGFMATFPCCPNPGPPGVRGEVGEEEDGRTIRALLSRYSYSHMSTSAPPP

[15] = target: Cholecystokinin receptor type A (Homo sapiens, UniProt P32238, F107A); experiment: Inhibition of CCK-induced inositol phosphate in Cos-7 cells expressing mutant CCK1R (F107A); assay type: functional, cell-based; summary of the method: as §2
Cholecystokinin receptor type A (Homo sapiens, UniProt P32238, F107A), sequence (P32238 whole entry F107A): as the sequence (P32238 whole entry I329A) above, with F107A, A329I counted along it

[16] = system: Cholecystokinin receptor type A (Homo sapiens), P32238 [UNDEFINED MUTATION]
[17] = system: Cholecystokinin receptor type A (Homo sapiens), P32238 [UNDEFINED MUTATION]; remark: listed apart in the source
[18] = system: Cholecystokinin receptor type A (Homo sapiens), P32238 [UNDEFINED MUTATION]; remark: listed apart in the source
[19] = system: Cholecystokinin receptor type A (Homo sapiens), P32238 [UNDEFINED MUTATION]; remark: listed apart in the source
[20] = system: Cholecystokinin receptor type A (Homo sapiens), P32238 [UNDEFINED MUTATION]; remark: listed apart in the source
[21] = system: Cholecystokinin receptor type A (Homo sapiens), P32238 [UNDEFINED MUTATION]; remark: listed apart in the source
[22] = system: Cholecystokinin receptor type A (Homo sapiens), P32238 [UNDEFINED MUTATION]; remark: listed apart in the source
[23] = system: Cholecystokinin receptor type A (Homo sapiens), P32238 [UNDEFINED MUTATION]; remark: listed apart in the source
[24] = system: Cholecystokinin receptor type A (Homo sapiens), P32238 [UNDEFINED MUTATION]; remark: listed apart in the source
[25] = system: Cholecystokinin receptor type A (Homo sapiens), P32238 [UNDEFINED MUTATION]; remark: listed apart in the source

CC(C)(C)OC(=O)N[C@@H](Cc1c[nH]c2ccccc12)C(=O)N[C@@H]1CCCN2C(=O)N(Cc3ccccc3)C(=O)C[C@@H]12 [IQM-95333]
IC50 [1]: > 10000 nM

CC(C)(C)OC(=O)N[C@@H](Cc1c[nH]c2ccccc12)C(=O)N[C@H]1CCCN2C(=O)N(Cc3ccccc3)C(=O)C[C@@H]12
IC50 [2]: 20900 nM | IC50 [3]: 6850 nM | IC50 [4]: 6020 nM

CC(C)(C)OC(=O)N[C@@H](Cc1c[nH]c2ccccc12)C(=O)N[C@@H]1CCCN2C(=O)N(c3cccc4ccccc34)C(=O)C[C@@H]12
IC50 [5]: 9.3 nM | IC50 [6]: 801 nM | IC50 [7]: 227 nM | IC50 [8]: 5.2 nM | IC50 [9]: 8.9 nM | IC50 [10]: 582 nM | IC50 [11]: 7.9 nM | IC50 [12]: 3.6 nM | IC50 [13]: 24.9 nM | IC50 [2]: 8.8 nM | IC50 [14]: 0.59 nM | IC50 [3]: 2.1 nM | IC50 [4]: > 10000 nM | IC50 [15]: 26.8 nM | Fmut [16]: 3 | Fmut [17]: 1 | Fmut [18]: 90.8 | Fmut [19]: 21.2 | Fmut [20]: 0.2 | Fmut [21]: 0.9 | Fmut [22]: 40.1 | Fmut [23]: 0.7 | Fmut [24]: 0.5 | Fmut [25]: 2

CC(C)(C)OC(=O)N[C@@H](Cc1c[nH]c2ccccc12)C(=O)N[C@@H]1CCCN2C(=O)N(c3ccccc3)C(=O)C[C@@H]12
IC50 [5]: 1110 nM | IC50 [6]: 514 nM | IC50 [7]: 2290 nM | IC50 [8]: 35.2 nM | IC50 [9]: 23 nM | IC50 [10]: 4860 nM | IC50 [11]: 33.2 nM | IC50 [12]: 36.6 nM | IC50 [13]: 71.6 nM | IC50 [2]: 35.8 nM | IC50 [3]: 5.2 nM | IC50 [4]: > 10000 nM | IC50 [15]: 23.3 nM | Fmut [16]: 0.7 | Fmut [17]: 30.8 | Fmut [18]: 14.3 | Fmut [19]: 65.5 | Fmut [20]: 0.4 | Fmut [21]: 0.7 | Fmut [22]: 125 | Fmut [23]: 0.8 | Fmut [24]: 1.2 | Fmut [25]: 1.9

CC(C)(C)OC(=O)N[C@@H](Cc1c[nH]c2ccccc12)C(=O)N[C@@H]1CCCN2C(S)N(Cc3ccccc3)C(=O)C[C@@H]12 (some centres undefined)
IC50 [5]: 129 nM | IC50 [6]: 183 nM | IC50 [7]: 831 nM | IC50 [8]: 5.8 nM | IC50 [9]: 11.8 nM | IC50 [10]: 2060 nM | IC50 [11]: 27.5 nM | IC50 [12]: 5.7 nM | IC50 [13]: 28.4 nM | IC50 [2]: 7.3 nM | IC50 [3]: 3.8 nM | IC50 [4]: > 10000 nM | IC50 [15]: 31.5 nM | Fmut [16]: 4.6 | Fmut [17]: 6.6 | Fmut [18]: 24.9 | Fmut [19]: 61.6 | Fmut [20]: 0.3 | Fmut [21]: 0.4 | Fmut [22]: 138 | Fmut [23]: 0.8 | Fmut [24]: 0.2 | Fmut [25]: 1.6
